Experimental data of several laboratories.
Target: Mitogen-activated protein kinase kinase kinase kinase 1 (MAP4K1, Homo sapiens, UniProt Q92918)

| SMILES | observed | method | concentration | remaining binding [%] |
| --- | --- | --- | --- | --- |
| c1cncc(-c2cccc(Nc3nccc(NC4CCCCC4)n3)c2)c1 | binding | competition with immobilised ligand | 10 µM | 39 |
| C[C@@H](c1ccc(-n2cnc3c(N)ncnc32)cc1)N1CCc2nn(C)c(Cc3ccccc3)c2C1=O | binding | competition with immobilised ligand | 0.1 µM | 100 |
| O=C(NCC1CCOCC1)c1n[nH]cc1NC(=O)c1c(F)cccc1F | binding | competition with immobilised ligand | 1 µM | 71 |
| CC1CCCN1c1nccc(-c2cnn3ncccc23)n1 (stereo not shown) | binding | – | 1 µM | 100 |
| O=C(c1ccc(Nc2nccc(-c3cc4ccccc4s3)n2)cc1)N1CCC(N2CCCC2)CC1 | binding | competition with immobilised ligand | 1 µM | 84 |
| CSc1cccnc1N1CCN(Cc2nc3ccccc3[nH]2)CC1 | cell-free assay | competition with immobilised ligand | 1 µM | 100 |
| CN(C)c1nccc(-c2cnc3ncccn23)n1 | binding | – | 1 µM | 100 |
| C[C@H](c1ccnc(Nc2nc3ccc(-c4cc(N(C)C)ncn4)cc3[nH]2)c1)N1CCN(C(=O)CC(F)(F)F)CC1 | cell-free assay | competition with immobilised ligand | 0.1 µM | 51 |
| CN(C)c1nccc(-c2cnn3ncccc23)n1 | binding | – | 1 µM | 100 |
| CNC(=O)[C@@H]1CC[C@@H](n2c(-c3ccc4cnccc4c3)nc3ccc(C(=O)NCc4cccc(C(N)=O)c4)cc32)C1 | binding | competition with immobilised ligand | 1 µM | 82 |
| Cc1cnn2ncc(-c3ccnc(N(C)C)n3)c2c1 | binding | – | 1 µM | 99 |
| FC(F)(F)Oc1cccc(-c2cnc3ccc(-c4ccncc4)nn23)c1 | cell-free assay | competition with immobilised ligand | 5 µM | 68 |
| FC(F)(F)c1ccc2c(c1)nc(-c1cccnc1)n2C1CC1 | cell-free assay | competition with immobilised ligand | 1 µM | 93 |
| O=C(c1ccc(Nc2ncc(Cl)c(-c3ccc(Cl)s3)n2)cc1)N1CCC(N2CCCC2)CC1 | binding | competition with immobilised ligand | 1 µM | 12 |
| N[C@@H]1CCN(c2nccc(-c3cnn4ncccc34)n2)C1 | binding | – | 1 µM | 100 |
| CNC(=O)Nc1ccc2c(c1)[C@@]1(CC2)OC(=O)N(CC(=O)N(Cc2ccc(F)cc2)[C@@H](C)C(F)(F)F)C1=O | cell-free assay | competition with immobilised ligand | 1 µM | 90 |
| C[C@H]1CCN(c2nccc(-c3cnn4ncccc34)n2)C1 | binding | – | 1 µM | 99 |
| CS(=O)(=O)c1cc(C2(NC(=O)c3cncc4c3cnn4-c3ccc(F)cc3)CC2)ccn1 | cell-free assay | competition with immobilised ligand | 1 µM | 89 |
| CCN1CCN(Cc2ccc(C(=O)Nc3ccc(C)c(Oc4ccc5c(c4)CC(=O)N5)c3)cc2C(F)(F)F)CC1 | binding | competition with immobilised ligand | 1 µM | 90 |
| O=C(c1ccc(Nc2ncc(Cl)c(-c3cc4ccccc4s3)n2)cc1)N1CCC(N2CCCC2)CC1 | binding | competition with immobilised ligand | 1 µM | 26 |
| CO[C@H]1CC[C@H](CNc2ccc(S(=O)(=O)NC(=O)c3ccc(N4CCN(CC5=C(c6ccc(Cl)cc6)CC(C)(C)CC5)CC4)cc3Oc3cnc4[nH]ccc4c3)cc2[N+](=O)[O-])CC1 | cell-free assay | competition with immobilised ligand | 1 µM | 69 |
| COc1ccnn2ncc(-c3ccnc(N(C)C)n3)c12 | binding | – | 1 µM | 100 |
